Screening data: PubChem, The Scripps Research Institute Molecular Screening Center
NR2E3 ag-1 – inhibitors of NR2E3-RetCOR corepressor binding, primary screen, NR2E3 agonist project, biochemical, TR-FRET, GST-NR2E3, biotin-RetCOR | 0.12% of 320,000 active | inhibition of corepressor binding, % at 4.78 µM | 1536-well;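 active means percent inhibition above the cutoff of mean plus 3 SD of all tested compounds, set per screening campaign, cut at about 20% in these data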;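 further: 0% = DMSO wells and 100% = biotin wells as full block of FRET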
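Test system – NR2E3–RetCOR corepressor complex · Quantity – NR2E3 fusion 1.35 nM · Buffer or medium – Tris pH 7.5 · Incubation – Compound–protein incubation for 5 h at 4 °C · Technique – TR-FRET, Eu(K)-anti-GST donor, streptavidin-D2 acceptor, ex 340, em 617/671 nm · Evaluation – percent inhibition of 671/617 nm emission ratio versus biotin and DMSO controls · Plate – 1536-well format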
PP5 primary – PP5 phosphatase inhibitors, primary screen, biochemical, fluorescence; Serine/threonine-protein phosphatase 5 (Homo sapiens), P53041; purified PP5c, OMFP substrate fluorescence; inhibition, % at 6.7 µM; 0.18% of 320,000 active; AID 1987, 2009;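 active means inhibition above the campaign's mean inhibition across all tested compounds plus 3 SD, cut at about 9.5% in these data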;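 further: 0% = DMSO only and 100% = 100 µM cantharidin control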
Target sequence (P53041 whole entry, looked up): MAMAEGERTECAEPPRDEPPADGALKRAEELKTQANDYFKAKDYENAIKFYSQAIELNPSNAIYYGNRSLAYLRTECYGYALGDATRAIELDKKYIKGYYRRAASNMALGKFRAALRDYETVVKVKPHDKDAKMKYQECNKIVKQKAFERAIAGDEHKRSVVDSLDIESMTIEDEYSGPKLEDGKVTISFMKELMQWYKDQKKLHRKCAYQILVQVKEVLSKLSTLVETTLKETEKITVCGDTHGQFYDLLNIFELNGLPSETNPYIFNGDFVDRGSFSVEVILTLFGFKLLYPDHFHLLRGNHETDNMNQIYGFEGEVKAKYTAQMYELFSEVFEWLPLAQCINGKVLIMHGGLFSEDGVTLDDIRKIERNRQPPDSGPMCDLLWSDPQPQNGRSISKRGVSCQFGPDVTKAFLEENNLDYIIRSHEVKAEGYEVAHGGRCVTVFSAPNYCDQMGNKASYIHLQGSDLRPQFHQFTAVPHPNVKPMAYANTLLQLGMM
NR2E3 ag-2 – NR2E3 agonists in two-hybrid cells, primary screen, cell-based, luminescence, CHO-S, Gal4-NCOR/VP16-NR2E3 | luciferase | inhibition of corepressor binding, % at 3.98 µM | Photoreceptor-specific nuclear receptor (Homo sapiens), Q9Y5X4 | 0.35% of 360,000 active | AID 602229, 2012;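 active means inhibition above the mean of all tested compounds plus 3 SD, cut at about 70% in these data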;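 further: 0% = DMSO with NR2E3 transfected cells and 100% = cells lacking NR2E3 construct; higher means lower luciferase signal from less NR2E3 corepressor binding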
PP1 inh – PP1-alpha phosphatase inhibitors, primary screen, counter-screen for PP5 inhibitor project, biochemical, fluorescence, OMFP substrate, single point; Serine/threonine-protein phosphatase PP1-alpha catalytic subunit (Homo sapiens), P62136; purified PP1alpha; inhibition, % at 6.7 µM; 0.9% of 320,000 active; AID 2235, 2010;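 active means inhibition above the mean inhibition of all tested compounds plus 3 SD, computed separately for each screening campaign, cut at about 15% in these data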
PP1 confirm – PP1 phosphatase inhibitors, confirmation, biochemical, fluorescence, OMFP substrate, triplicate. shares compounds with PP1 inh. purified PP1alpha. inhibition, % at 6.7 µM. 52% of 1,900 active. AID 2358, 2010;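 active means mean PP1 inhibition above a set limit taken from the earlier primary screen, cut at about 15% in these data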
PP5 inh counter – PP5 phosphatase inhibition by PP1 hits, confirmation, counter-screen for PP1 inhibitor project, biochemical, fluorescence, triplicate | shares compounds with PP1 inh | purified PP5c, OMFP fluorescence | inhibition, % at 6.7 µM | 4% of 1,900 active | AID 2360, 2010;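 active means mean PP5 inhibition over triplicate wells above about 9.5% taken from the earlier PP1 screen, limit read from the data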
Active calls of the source: *; . = no result given. An excerpt weighted towards active compounds, which were near 1.3% of everything screened.

SMILES	NR2E3 ag-1	PP5 primary	NR2E3 ag-2	PP1 inh	PP1 confirm	PP5 inh counter
COc1ccc2cc3c(N)nn(C(=O)Cc4ccc(Cl)cc4)c3nc2c1	-1	1	-24	21*	12	-4
COc1ccc(C2CC(c3ccccc3)=NN2C(=O)COC(=O)c2cc(S(=O)(=O)N3CCOCC3)ccc2Cl)cc1 (centres undefined)	0	6	-30	20*	9	-2
O=C(/C=C/c1ccco1)NC(=S)Nc1cccc(-c2nc3ccccc3s2)c1	-2	3	-97	24*	10	1
CCOC(=O)C1=CCN(S(=O)(=O)c2ccccc2F)C1c1cccc(Cl)c1 (centres undefined)	.	.	-29	.	.	.
COc1cccc(N=Nc2c(=O)[nH]n3c(=O)c4c([nH]c23)CCC4)c1	-7	2	-12	20*	16*	0
COc1cc(CC(=O)Nc2nc(C)cs2)cc(OC)c1OC	-1	2	10	0	.	.
Cc1ccc(S(=O)(=O)N(C)C[C@@H]2Oc3ccc(NC(=O)Nc4cccc5ccccc45)cc3C(=O)N([C@H](C)CO)C[C@H]2C)cc1	.	.	-3	.	.	.
CC[N+](C)(C)CC/C=C1/c2ccccc2Sc2ccc(Cl)cc21	-3	0	-7	-1	.	.
COc1cc([N+](=O)[O-])cc(/C=N/NC(=O)C(C)Nc2cccc(C)c2)c1O (centres undefined)	-2	6	-21	22*	9	-6
C=C(C)C(=O)Nc1cccc(C2=NOC3(C2)C[C@@H](C(N)=O)N(C(=O)C2(C)CC2)C3)c1 (some centres undefined)	-51	2	-9	23*	2	-3
COc1cc(CO)ccc1OCC(=O)N1CCc2ccccc21	0	0	-16	-1	.	.
CCc1ccc(NC(=O)Cn2ncc3c4ccccc4n(C)c3c2=O)cc1	-6	-3	-37	24*	22*	-5
O=C1Nc2ccccc2N2CCCC12 (centres undefined)	9	0	.	22*	-5	49*
COc1ccc(NS(=O)(=O)c2ccc(O)c(NC(=O)c3ccc(S(=O)(=O)N4CCCCCC4)cc3)c2)cc1	-2	-1	-14	4	.	.
CC1(C(=O)NS(=O)(=O)c2cccs2)CCN1C(=O)CC1CCCCC1 (centres undefined)	.	.	-21	.	.	.
Cc1cc(O)c(CN(C)C)c2c1C(=O)/C(=C/c1ccco1)O2	-3	2	-23	-3	.	.
CC(=O)c1ccc(NC(=O)N[C@@H](CC(C)C)C(=O)O)cc1	5	-3	-8	18*	-4	-1
Cc1cc(C)n(C(=O)/C(C#N)=C/N(C)C)n1	-1	-4	9	4	.	.
COc1cccc(-n2nnc3c(=O)n(Cc4ccc(F)cc4)cnc32)c1	1	2	7	40*	-2	-1
CCc1nccn1CCC(=O)NC1CC(C)(C)Cc2c1cnn2-c1cccc(F)c1 (centres undefined)	0	-1	-3	2	.	.
Cc1ccc(-c2nc3c(c(=O)c4ccccc4n3C)c(=O)n2Cc2ccco2)cc1	1	2	-4	11	.	.
CCOc1ccc(NS(=O)(=O)c2ccc(C(=O)N(C)CC(=O)Nc3cccc(OC)c3)cc2)cc1	.	.	6	.	.	.
NC(=O)/C(=N\OC(=O)c1ccco1)c1nc(-c2ccc(Br)cc2)cs1	-1	5	-8	27*	6	-2
CC(/C=C1\SC(=S)N(c2ccc(C(=O)O)cc2)C1=O)=C\c1ccccc1	4	1	5	44*	31*	-4
COc1ccc(-c2csc(NC(=O)C3CC(=O)N(c4ccc5c(c4)OCCO5)C3)n2)cc1 (centres undefined)	0	0	-23	10	.	.
SMILES	NR2E3 ag-1	PP5 primary	NR2E3 ag-2	PP1 inh	PP1 confirm	PP5 inh counter
Clc1ccc(-c2nnc3c4ccccc4nc(N4CCOCC4)n23)cc1Cl	0	2	-37	-2	.	.
CC(=NNC(=S)N(Cc1ccccn1)Cc1ccccn1)c1cnccn1	.	.	-24	.	.	.
Cc1oc(-c2ccccc2Cl)nc1CSCC(=O)NC1CC1	-2	3	16	-1	.	.
Cc1ccc(Cn2nc(C)c(NC(=O)c3cc(-c4ccc5c(c4)OCO5)on3)c2C)cc1	1	2	.	24*	37*	-4
COc1cc([N+](=O)[O-])cc(/C=N/NC(=O)C(C)Nc2ccccc2C)c1O (centres undefined)	-4	3	-15	22*	15	-6
CCOC(=O)c1sc(N2C(=O)C(O)=C(C(=O)c3ccco3)C2c2ccc([N+](=O)[O-])cc2)nc1C (centres undefined)	3	5	-23	41*	36*	2
O=C(CN1C(=O)N/C(=C\c2ccccc2OCc2ccc(C(=O)O)cc2)C1=O)Nc1ccc(F)cc1	-4	-1	5	0	.	.
C=CCNC(=S)Nc1cc(S(=O)(=O)N2CCOCC2)ccc1-n1cncn1	-2	-1	10	1	.	.
CC(C)Cn1c(=S)[nH]c2cc(Cl)ccc21	7	1	3	-1	.	.
Cc1cccc(C)c1OCc1cc(C(=O)NC2CCC2)no1	-2	1	-35	-2	.	.
COc1ccc(C(=O)/C=C2\Sc3ccccc3N2C)cc1	-2	0	-153	-9	.	.
Cc1ccccc1NC(=O)C(=O)NNC(=O)COc1ccc2ccccc2c1	-3	0	3	18*	15	-6
COc1ccccc1C(=O)Nc1ccc2oc(-c3ccc(F)cc3)nc2c1	-1	-1	-26	19*	12	-7
CCOC(=O)c1cnc2c(C)c(-c3ccccc3)[nH]n2c1=O	-2	0	-5	49*	34*	-2
CC(C)N1CN(c2ccccc2)C(=S)N(c2ccccc2)C1	0	3	14	-4	.	.
CCCCOc1ccc(C2C(C(=O)c3ccc(C)o3)=C(O)C(=O)N2Cc2ccco2)cc1 (centres undefined)	15	2	10	33*	30*	-3
COc1cc(Cn2c(N)c(C#N)c3nc4ccccc4nc32)cc(OC)c1	1	6	15	18*	8	6
COC(=O)CCC[C@H]1CC2(C[C@H](CCCO[Si](C)(C)C(C)(C)C)N1C(=O)OC(C)(C)C)OCCO2	4	6	-10	0	.	.
CCN(CC)S(=O)(=O)c1cc(NC(=O)CCNC(=O)c2ccco2)ccc1C	1	2	0	-3	.	.
O=C(O)c1ccc(COc2ccccc2/C=C2/NC(=O)N(c3cccc(Cl)c3)C2=O)cc1	1	1	-8	38*	35*	2
COCCn1c(=NC(=O)c2cccs2)sc2cc(NC(C)=O)ccc21	-1	-2	-80	19*	-1	-3
N#Cc1c(-c2ccccc2)nc(SCC(=O)N2c3ccccc3Sc3ccccc32)[nH]c1=O	8	3	-8	21*	17*	-1
O=C(NCc1ccccc1Br)c1cccc2c1C(=O)c1ccc(N3CCOCC3)cc1S2(=O)=O	-72	-2	.	28*	37*	-7
CC1(C)CCC/C(=C\c2ccccc2)C1=O	1	2	-7	-4	.	.
